# Bioassay records: PubChem, several laboratories
# EBI2 block – EBI2 receptor antagonists, beta-arrestin recruitment, primary screen, cell-based, luminescence, 7a,25-OHC stimulation, uHTS | AID 651636, 2012 | 7a,25-OHC stimulated | actives 0.81% (n = 360,000) | G-protein coupled receptor 183 (Homo sapiens), P32249 | inhibition, % at 5 µM; in the data active = inhibition above about 38%;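 note: enzyme fragment complementation signal reports receptor beta-arrestin coupling in cells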
# CXCR6 block – CXCR6 receptor inhibitors, primary screen, cell-based, beta-arrestin, luminescence, CHO-K1 PathHunter, 1536-well. inhibition, % at 20 µM. actives 0.36% (n = 360,000). C-X-C chemokine receptor type 6 (Homo sapiens), O00574. AID 602244, 2012; in the data active = inhibition above about 34%, passing the limit was not always enough;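 note: antagonist mode with CXCL16 agonist at 10 nM final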
# Target sequence (O00574 whole entry, looked up): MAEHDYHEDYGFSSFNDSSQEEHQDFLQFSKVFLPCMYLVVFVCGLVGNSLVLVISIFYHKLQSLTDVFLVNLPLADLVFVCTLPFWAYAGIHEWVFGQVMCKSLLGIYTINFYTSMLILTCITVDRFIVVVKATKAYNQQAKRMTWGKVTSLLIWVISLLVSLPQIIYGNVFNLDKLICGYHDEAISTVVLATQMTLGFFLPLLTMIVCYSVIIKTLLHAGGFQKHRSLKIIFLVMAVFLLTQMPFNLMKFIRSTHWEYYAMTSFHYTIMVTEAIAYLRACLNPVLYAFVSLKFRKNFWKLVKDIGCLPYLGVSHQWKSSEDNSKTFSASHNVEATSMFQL
# APJ antag – antagonists of human apelin receptor APJ, primary screen, CHO-K1 cells, beta-arrestin complementation, luminescence. inhibition, % at 20 µM. actives 0.32% (n = 330,000). AID 2521, 2010;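 active = inhibition above about 40% at 20 µM, limit read from the data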;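 note: cells challenged with 10 nM apelin-13 agonist together with compound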
# APJ ag – agonists of human apelin receptor APJ, primary screen, CHO-K1 cells, PathHunter beta-arrestin, luminescence; P35414; 0% DMSO wells, 100% apelin; activation, % at 20 µM; actives 0.11% (n = 330,000);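 active = activation more than six SD over the plate average, tested at 20 µM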
#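 Assay system: CHO-K1 cells stably expressing ProLink-tagged human APJ and arrestin–beta-gal acceptor. Compound dosing: 20 µM single point, 1% DMSO. Times: 16-18 h seeding, 90 min dark compound exposure, 60 min detection. Detection: beta-gal luminescence. Evaluation: APJ–arrestin association signal. Controls: negative DMSO alone, positive Apelin-13 at 10 nM.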
# GAA850 FXN act – FXN promoter activators, primary screen, cell-based, luciferase luminescence, HEK293 lucGAA850 | actives 0.56% (n = 360,000) | AID 540364, 2011 | activation, % at 6 µM | HEK293 lucGAA850 FXN promoter luciferase reporter, 24 h; percent of 10 µM SAHA response;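 active = activation above the average of all compounds screened plus 3 SD, cutoff fixed separately per campaign, cut at about 7.5% in these data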
# CCR6 antag – CCR6 receptor antagonists, primary screen, cell-based, CHO-K1, luminescence, beta-arrestin, uHTS | actives 0.49% (n = 340,000) | CHO-K1 CCR6 PathHunter beta-arrestin, CCL20-stimulated | C-C chemokine receptor type 6 (Homo sapiens), P51684 | inhibition, % at 20 µM;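 active = compounds whose inhibition of the agonist-driven luminescence signal at 20 µM reaches about 50%, limit read from the data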;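 note: cells stimulated with CCL20 at 14 nM final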
# EBI2 antag conf – EBI2 antagonist hit retest, beta-arrestin, confirmation, cell-based, single concentration, luminescence, 7a,25-OHC stimulation | inhibition, % at 5 µM | 7a,25-OHC antagonism | shares compounds with EBI2 block | actives 29% (n = 2,400) | AID 651997, 2013;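 active = inhibition of at least 50%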
# EBI2 agonist – EBI2 agonist activity of antagonist hits, confirmation, counter-screen for EBI2 antagonist project, cell-based, single concentration, agonist mode, luminescence | shares compounds with EBI2 block | EBI2-expressing cells, 60 min; 0% vehicle, 100% 7α,25-dihydroxycholesterol control | activation, % at 5 µM | 2,400 tested, under 10 active | AID 652000, 2013;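 active = activation of at least 50%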
# bGal counter – E. coli beta-galactosidase enzyme inhibition, confirmation, counter-screen for EBI2 antagonist project, biochemical, luminescence, single concentration. inhibition, % at 5 µM. shares compounds with EBI2 block. actives 1% (n = 2,400). purified beta-galactosidase, luminescent Galacton Star, 15 min;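 active = replicate-average signal at least 3 plate SD below neutral wells, shown as high inhibition, flagging enzyme-inhibiting false positives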;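 note: higher means stronger loss of beta-gal luminescence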
# A number is an active result; - = inactive; . = no result given. Rows were chosen to be rich in hits. Some 2% of all compounds tested hit in one or more screens of this group.
SMILES,EBI2 block,CXCR6 block,APJ antag,APJ ag,GAA850 FXN act,CCR6 antag,EBI2 antag conf,EBI2 agonist,bGal counter
CC(C)c1ccc(NC(=S)Nc2ccc(OC(F)(F)F)cc2)cc1,55.3,-,-,-,-,-,51.0,-,-
CC/C(=N\NS(=O)(=O)c1ccc(C)cc1)c1ccco1,-,-,-,-,-,-,.,.,.
Cc1[nH]c2ccc(C(=O)N3CCN(Cc4ccccc4)CC3)cc2c1C,64.8,-,-,-,-,-,-,-,-
CCOc1ccc(N2CSC(=S)N(c3ccc(OCC)cc3)C2)cc1,61.9,-,-,-,-,-,-,-,-
CN1CCN(C(=O)c2cc3cc(Cl)ccc3[nH]2)CC1,56.2,-,-,-,-,-,-,-,-
Cc1c(C(=O)N2CCC(N3CCSCC3)CC2)oc2c(F)cccc12,46.5,-,-,-,-,-,-,-,-
Cc1cc(Cl)ccc1-c1nc(NC(C)C)nc2ccsc12,-,-,.,.,-,.,.,.,.
c1ccc(CSc2nnc3ccc(-c4ccncc4)nn23)nc1,-,-,-,-,-,-,.,.,.
CCC1CCC(c2nnc(-c3ccc(Br)cc3)o2)CC1 (centres undefined),50,-,-,-,-,-,-,-,-
COc1ccc(-c2c(-c3cc(OC)cc(OC)c3)n(C)c3ccc(-c4ccc5[nH]ccc5c4)cc23)cc1,-,-,-,-,-,-,.,.,.
CCOC(=O)N1CCN(C(=O)/C=C/c2ccc([N+](=O)[O-])cc2)CC1,80,-,-,-,-,-,58,-,-
Cc1ccc(SCCNC(=O)CN(c2ccc3c(c2)OCO3)S(C)(=O)=O)cc1,70.6,-,-,-,-,-,57.9,-,-
COc1ccc(OCc2nnc(SCC(=O)N3C(C)CCCC3C)o2)cc1 (centres undefined),46,-,-,-,-,-,-,-,-
CN1CCN(C(=O)c2ccc(CSc3ccc(Cl)cc3)cc2)CC1,-,-,-,-,-,-,.,.,.
CC(C)CCNC(=S)Nc1ccc(Br)cc1,-,-,-,-,-,-,.,.,.
COc1ccccc1NC(=O)NC(=O)c1ccccc1,-,-,-,-,-,-,.,.,.
O=C(/C=C/c1ccc2ccccc2n1)N1CCN(c2ccccc2)CC1,-,-,-,-,-,-,.,.,.
Cc1c(C(=O)N2CCN(c3ccccn3)CC2)oc2ccccc12,35.8,-,-,-,-,-,-,-,-
CC[C@]12c3[nH]c4cc(-c5ccco5)ccc4c3CCN1C(=O)[C@@H](CC(=O)NCc1cccc(C(F)(F)F)c1)C[C@@H]2C(=O)N1CCN(C(=O)c2ccco2)CC1,-,-,.,.,-,-,.,.,.
O=C(CSc1nnc(COc2ccc(F)cc2)o1)N1c2ccccc2CCc2ccccc21,51,-,-,-,-,-,-,-,-
CC(NC(=O)c1cc2cc(F)ccc2[nH]1)c1ccccc1 (centres undefined),-,-,-,-,-,-,.,.,.
COc1ccccc1N(CC(=O)NCCSc1ccccc1)S(=O)(=O)c1ccccc1,49.8,-,-,-,-,-,-,-,-
Cc1[nH]c2ccc(C(=O)N3CCN(c4ccccn4)CC3)cc2c1C,41.1,-,-,-,-,-,-,-,-
Cn1c(C(=O)N2CCN(c3ccccc3)CC2)cc2cc(Cl)ccc21,44.2,-,-,-,-,-,-,-,-
CCCOc1ccc(Oc2nc(-c3ccncc3)nc3ccccc23)cc1,49.8,-,-,-,-,-,-,-,-
SMILES,EBI2 block,CXCR6 block,APJ antag,APJ ag,GAA850 FXN act,CCR6 antag,EBI2 antag conf,EBI2 agonist,bGal counter
CC(C)(C)OC(=O)N[C@@H](Cc1ccccc1)c1nnc(SCC(N)=O)o1,-,-,-,-,-,-,.,.,.
Cc1csc(NC(=O)C2(C)CCN2C(=O)C(C)C)c1C#N (centres undefined),-,-,.,.,-,.,.,.,.
O=CN(Cc1nc2ccccc2[nH]1)c1ccc(C(=O)O)cc1,-,-,.,.,-,-,.,.,.
CNC(=S)N1N=C(c2ccc(C)cc2)CC1c1ccc(Cl)cc1 (centres undefined),73.3,-,-,-,-,-,61.6,-,-
COc1ccccc1NS(=O)(=O)c1cc(C(=O)Nc2ccc(S(=O)(=O)Nc3onc(C)c3C)cc2)ccc1C,-,-,.,.,-,-,.,.,.
CCOC(=O)N1CCN(C(=O)/C=C/c2ccc(C(C)(C)C)cc2)CC1,62,-,-,-,-,-,53,-,-
COc1ccc(N(CC(=O)NCCSc2ccccc2)S(=O)(=O)c2ccccc2)c(OC)c1,44.6,-,-,-,-,-,-,-,-
Cc1sc2nc(C3CC3)nc(N3CCN(C(=O)c4ccc(Cl)cc4)CC3)c2c1C,76,-,-,-,-,-,-,-,-
CCN1CCN(C(=O)c2cc3cc(Cl)ccc3[nH]2)CC1,83.7,-,-,-,-,-,66.7,-,-
O=C(c1cc2cc(Cl)ccc2[nH]1)N1CCN(Cc2ccc3c(c2)OCO3)CC1,95.5,-,-,-,-,-,85.4,-,-
CCCCNC(=O)NC1(C(F)(F)F)Oc2ccccc2O1,-,-,-,-,-,-,.,.,.
CC(=O)Nc1nc(C)c(-c2csc(Nc3cccc([N+](=O)[O-])c3)n2)s1,-,-,-,-,-,-,.,.,.
CCCN(C(=O)COC(=O)CNC(=O)c1ccc2ccccc2c1)c1c(N)n(Cc2ccccc2)c(=O)[nH]c1=O,-,-,-,-,-,-,.,.,.
CCCCOC(=O)c1ccc(NC(=O)CSC2=Nc3ccccc3C3CC=NN23)cc1 (centres undefined),59,-,-,-,-,-,-,-,-
CCOc1ccc(N2CC(=O)SC2=S)cc1,-,-,-,-,-,-,.,.,.
Cc1cc(Br)cc2c1N(C)C(=O)C2(c1ccc(O)cc1)c1ccc(O)cc1,-,-,-,-,-,-,.,.,.
